# ChEMBL document CHEMBL3259692, “Inhibition of biofilm formation by conformationally constrained indole-based analogues of the marine alkaloid oroidin” (2014)
# Activity calls are given as the source filed them. The rule behind the calls is not given here.
# What was measured:
# Streptococcus mutans [1] = test: Antimicrobial activity against Streptococcus mutans 240 assessed as biofilm formation at 100 uM after 48 hrs by crystal violet staining-based spectrophotometry relative to control; type: functional
# Summary of the method: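 Single-concentration screen in a modified biofilm-formation assay. Compound at 100 µM. Biofilm formed is expressed as a percentage of the negative control. Values are the mean of three independent experiments.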
# Pseudomonas aeruginosa = test: Antimicrobial activity against Pseudomonas aeruginosa 6121 assessed as inhibition of biofilm formation after 24 hrs by crystal violet staining-based spectrophotometry; type: functional, organism-based
# Staphylococcus aureus [2] = test: Antimicrobial activity against methicillin-resistant Staphylococcus aureus 25762 assessed as biofilm formation at 100 uM after 48 hrs by crystal violet staining-based spectrophotometry relative to control; type: functional
# Streptococcus mutans [3] = test: Antimicrobial activity against Streptococcus mutans 240 assessed as inhibition of biofilm formation after 48 hrs by crystal violet staining-based spectrophotometry; type: functional
# Staphylococcus aureus [4] = test: Antimicrobial activity against methicillin-resistant Staphylococcus aureus 25762 assessed as inhibition of biofilm formation after 48 hrs by crystal violet staining-based spectrophotometry; type: functional
Structure (SMILES),Activity (Streptococcus mutans [1]),inhibition (Pseudomonas aeruginosa),Activity (Staphylococcus aureus [2]),MBIC50 (Streptococcus mutans [3]) [µM],MBIC50 (Staphylococcus aureus [4]) [µM]
Cl.Nc1nc(-c2cccc(NC(=O)c3cc4cc(F)ccc4[nH]3)c2)c[nH]1,8.7%,inactive,inactive,–,–
CC(C)(C)OC(=O)n1cc(-c2cccc(NC(=O)c3cc4ccccc4[nH]3)c2)nc1N,30.6%,inactive,inactive,–,–
Cl.Nc1nc(-c2cccc(NC(=O)c3c[nH]c4ccccc34)c2)c[nH]1,23.9%,inactive,inactive,–,–
Cl.Nc1nc(-c2cccc(NC(=O)c3cc4cc(Cl)ccc4[nH]3)c2)c[nH]1,6.8%,inactive,44%,–,–
Cl.Nc1nc(-c2ccc(NC(=O)c3cc4ccccc4[nH]3)cc2)c[nH]1,8.1%,inactive,11.1%,60,90
Cl.Nc1nc(-c2cccc(NC(=O)c3cc4cc(OCc5ccccc5)ccc4[nH]3)c2)c[nH]1,8.2%,inactive,31.4%,–,–
CC(C)(C)OC(=O)n1cc(-c2cccc(NC(=O)c3cc4cc(O)ccc4[nH]3)c2)nc1N,57.6%,inactive,inactive,–,–
Nc1nc(/C=C/CNC(=O)c2cc3ccccc3[nH]2)c[nH]1,inactive,inactive,inactive,–,–
Cl.Nc1nc(-c2cccc(NC(=O)c3cc4ccccc4[nH]3)c2)c[nH]1,14.2%,inactive,13.9%,–,–
Nc1ccc2[nH]c(C(=O)Nc3cccc(-c4c[nH]c(N)n4)c3)cc2c1,inactive,inactive,inactive,–,–
CC(C)(C)OC(=O)n1cc(-c2cccc(NC(=O)c3cc4cc(N)ccc4[nH]3)c2)nc1N,inactive,inactive,inactive,–,–
Nc1nc(/C=C/CNC(=O)c2cc3cc(F)ccc3[nH]2)c[nH]1,18.7%,inactive,8.1%,60,60
Nc1ncc(/C=C/CNC(=O)c2cc(Br)c(Br)[nH]2)[nH]1 [OROIDIN],18%,–,inactive,–,–
COc1ccc2[nH]c(C(=O)Nc3cccc(-c4c[nH]c(N)n4)c3)cc2c1.Cl,10.5%,inactive,inactive,–,–
Cl.Nc1nc(-c2cccc(NC(=O)c3cc4cc(O)ccc4[nH]3)c2)c[nH]1,53.4%,inactive,inactive,–,–
CNc1nc(-c2cccc(NC(=O)c3cc4ccccc4[nH]3)c2)c[nH]1.Cl,8.8%,inactive,19.1%,80,70
Cl.Nc1nc(-c2ccc(NC(=O)c3cc4cc(Cl)ccc4[nH]3)cc2)c[nH]1,38.2%,inactive,inactive,–,–
Cl.Nc1nc(-c2cccc(NC(=O)c3cc4cc([N+](=O)[O-])ccc4[nH]3)c2)c[nH]1,33.3%,inactive,inactive,–,–
Cl.Nc1nc(-c2cccc(NC(=O)c3cc4sccc4[nH]3)c2)c[nH]1,10.1%,inactive,23%,60,90
CC(C)(C)OC(=O)n1cc(-c2cccc(NC(=O)c3cc4cc(OC(F)(F)F)ccc4[nH]3)c2)nc1N,inactive,inactive,inactive,–,–
Cl.Nc1nc(-c2ccc(NC(=O)c3cc4cc(F)ccc4[nH]3)cc2)c[nH]1,3.9%,inactive,10.9%,50,60
